Molecules are shown by their SMILES.

In series [1] the test system is Rattus norvegicus. The series can be described thus: Biodistribution in fat of immature female rat after 1 hr administration of 3 micro Ci (111 kBq) in the absence of 60 microg estradiol. Format: ADME, organism-based, Adipose tissue. To be noted: in vivo. The method, boiled down:
(§1)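 Immature female Long Evans rats (21–24 days, 45–70 g), unanesthetized in retention cages, given 3 µCi (111 kBq) 125I-labeled steroid i.v. via lateral tail vein. Vehicle was ethanol diluted in saline containing 1% Tween-80, giving 9% ethanol final. The blocking group received 60 µg unlabeled estradiol co-injected. Rats were killed under ether by axillary bleeding, and tissues were KCl-washed and gamma-counted. Data are %ID/g, mean ± SE, n=3–5.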

For series [2], the system named is Rattus norvegicus. The experiment in a line: Biodistribution in lungs of immature female rat after 12 hour administration of 3 micro Ci (111 kBq) in the absence of 60 microg estradiol. Format: ADME, organism-based, Lung. To be noted: in vivo. The method, boiled down: (§2)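 Immature female Long Evans rats (21–24 days, 45–70 g), three to five per group, given 125I-labeled steroid (3 μCi, 111 kBq) by lateral tail vein without anesthesia. Vehicle: ethanol diluted in saline with 1% Tween-80, final ethanol 9%, 0.22 μm filtered. +E2 groups received 60 μg unlabeled estradiol co-injected. Killed under ether at set times; tissues KCl-washed, blotted, weighed, gamma counted; %ID/g, mean with SE.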

The test system of series [3] is Rattus norvegicus. The series can be described thus: Biodistribution in fat of immature female rat after 5 hour administration of 3 micro Ci (111 kBq) in the absence of 60 microg estradiol. Format: ADME, organism-based, Adipose tissue. To be noted: in vivo. An outline of the steps: as §1
Series [4] has as its system Rattus norvegicus. The experiment in a line: Biodistribution in blood of immature female rat after 1 hr administration of 3 micro Ci (111 kBq) in the absence of 60 microg estradiol. To be noted: in vivo. It counts as ADME, organism-based. The method, boiled down:
as §1

In series [5] the test system is Rattus norvegicus. The series can be described thus: Biodistribution in thyroid of immature female rat after 1 hr administration of 3 micro Ci (111 kBq) in the absence of 60 microg estradiol. It counts as ADME, organism-based, Thyroid gland. To be noted: in vivo. An outline of the steps: as §2
Series [6] deals with Rattus norvegicus. The experiment in a line: Biodistribution in kidney of immature female rat after 5 hour administration of 3 micro Ci (111 kBq) in the absence of 60 microg estradiol. To be noted: in vivo. It counts as ADME, organism-based. The method, boiled down: as §1
Series [7] relates to Rattus norvegicus. The series can be described thus: Biodistribution in liver of immature female rat after 5 hour administration of 3 micro Ci (111 kBq) in the absence of 60 microg estradiol. It counts as ADME, organism-based. To be noted: in vivo. An outline of the steps:
as §1

In series [8] the test system is Rattus norvegicus. The experiment in a line: Biodistribution in blood of immature female rat after 12 hour administration of 3 micro Ci (111 kBq) in the absence of 60 microg estradiol. It counts as ADME, organism-based. The following applies: in vivo. An outline of the steps:
as §1

Series [9] deals with Rattus norvegicus. The experiment in a line: Biodistribution in fat of immature female rat after 12 hour administration of 3 micro Ci (111 kBq) in the absence of 60 microg estradiol. Format: ADME, organism-based, Adipose tissue. The following applies: in vivo. An outline of the steps:
as §1

Series [10] relates to Rattus norvegicus. The series can be described thus: Biodistribution in uterus / spleen, muscle, lungs of immature female rat after 3 hour administration of 3 micro Ci (111 kBq) in the absence of 60 microg estradiol. Format: ADME, organism-based. To be noted: in vivo. The method, boiled down:
(§3)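 Immature female Long Evans rats (21–24 days, 45–70 g), 3–5 per group, unanesthetized in retention cages, given 3 μCi (111 kBq) 125I-labeled steroid by lateral tail vein. Vehicle: ethanol diluted with saline containing 1% Tween-80, final ethanol 9%. +E2 group co-injected 60 μg unlabeled estradiol (1 h only). Killed under ether; tissues KCl-washed, weighed, gamma-counted. Output: %ID/g (mean, SE) and uterus to blood or nontarget (muscle, spleen, lungs) ratios.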

Series [11] has as its system Rattus norvegicus. The series can be described thus: Biodistribution in kidney of immature female rat after 1 hr administration of 3 micro Ci (111 kBq) in the absence of 60 microg estradiol. It counts as ADME, organism-based. The following applies: in vivo. An outline of the steps: as §1
Series [12] has as its system Rattus norvegicus. The series can be described thus: Biodistribution in thyroid of immature female rat after 12 hour administration of 3 micro Ci (111 kBq) in the absence of 60 microg estradiol. To be noted: in vivo. Format: ADME, organism-based, Thyroid gland. An outline of the steps:
as §2

For series [13], the system named is Rattus norvegicus. The experiment in a line: Biodistribution in spleen of immature female rat after 1 hr administration of 3 micro Ci (111 kBq) in the absence of 60 microg estradiol. It counts as ADME, organism-based. To be noted: in vivo. An outline of the steps: as §2
Series [14] relates to Rattus norvegicus. The series can be described thus: Biodistribution in spleen of immature female rat after 5 hour administration of 3 micro Ci (111 kBq) in the absence of 60 microg estradiol. It counts as ADME, organism-based. To be noted: in vivo. An outline of the steps: as §2
In series [15] the test system is Rattus norvegicus. The experiment in a line: Biodistribution in uterus of immature female rat after 1 hr administration of 3 micro Ci (111 kBq) in the absence of 60 microg estradiol. Format: ADME, organism-based. To be noted: in vivo. The method, boiled down: as §3
The test system of series [16] is Rattus norvegicus. The series can be described thus: Biodistribution in kidney of immature female rat after 3 hour administration of 3 micro Ci (111 kBq) in the absence of 60 microg estradiol. Format: ADME, organism-based. The following applies: in vivo. The method, boiled down:
as §1

Series [17] has as its system Rattus norvegicus. The experiment in a line: Biodistribution in muscle of immature female rat after 1 hr administration of 3 micro Ci (111 kBq) in the absence of 60 microg estradiol. It counts as ADME, organism-based, Muscle tissue. To be noted: in vivo. The method, boiled down:
as §2

Series [18] deals with Rattus norvegicus. The experiment in a line: Biodistribution in spleen of immature female rat after 12 hour administration of 3 micro Ci (111 kBq) in the absence of 60 microg estradiol. The following applies: in vivo. It counts as ADME, organism-based. The method, boiled down:
as §2

Series [19] has as its system Rattus norvegicus. The experiment in a line: Biodistribution in uterus / blood of immature female rat after 1 hr administration of 3 micro Ci (111 kBq) in the presence of (+E2). It counts as ADME, organism-based. To be noted: in vivo. An outline of the steps: (§4)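 Same in vivo procedure: immature female Long Evans rats (21–24 days), three to five per group, 3 μCi (111 kBq) tracer i.v. via tail vein in 9% ethanol/saline/1% Tween-80, ± 60 μg estradiol co-injected at 1 h. Uterus %ID/g (gamma counting) divided by blood, or by nontarget organ (muscle, spleen, lungs), %ID/g to give ratios.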

The subject of series [20] is Rattus norvegicus. The series can be described thus: Biodistribution in uterus / blood of immature female rat after 5 hour administration of 3 micro Ci (111 kBq) in the absence of 60 microg estradiol. Format: ADME, organism-based. The following applies: in vivo. The method, boiled down: as §4
Series [21] deals with Rattus norvegicus. The experiment in a line: Biodistribution in fat of immature female rat after 1 hr administration of 3 micro Ci (111 kBq) in the presence of (+E2). It counts as ADME, organism-based, Adipose tissue. To be noted: in vivo. The method, boiled down:
as §1

For series [22], the system named is Rattus norvegicus. The series can be described thus: Biodistribution in muscle of immature female rat after 3 hour administration of 3 micro Ci (111 kBq) in the absence of 60 microg estradiol. Format: ADME, organism-based, Muscle tissue. The following applies: in vivo. The method, boiled down:
as §2

In series [23] the test system is Rattus norvegicus. The series can be described thus: Biodistribution in lungs of immature female rat after 5 hour administration of 3 micro Ci (111 kBq) in the absence of 60 microg estradiol. It counts as ADME, organism-based, Lung. The following applies: in vivo. An outline of the steps:
as §2

Series [24] concerns Rattus norvegicus. The experiment in a line: Biodistribution in uterus / blood of immature female rat after 3 hour administration of 3 micro Ci (111 kBq) in the absence of 60 microg estradiol. The following applies: in vivo. It counts as ADME, organism-based. An outline of the steps: as §4
The target of series [25] is Estrogen receptor (Mus musculus) (UniProt O08537+P19785). The series can be described thus: Relative binding affinity (RBA) against murine cytoplasmic estrogen receptor incubated at 0-4 degree Celsius for 18 hours. Format: protein assay. The method, boiled down:
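Competitive binding on murine uterine cytoplasmic extract with 20 nM [3H]estradiol and competitor steroids at 2 nM–20 μM, incubated 18 h at 0–4 °C. RBA = 100 × ratio of […] concentration giving 50% competition for specific binding. Mean of three experiments with SD.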

The subject of series [26] is Rattus norvegicus. The series can be described thus: Biodistribution in blood of immature female rat after 1 hr administration of 3 micro Ci (111 kBq) in the presence of (+E2). Format: ADME, organism-based. The following applies: in vivo. An outline of the steps: as §1
Series [27] relates to Rattus norvegicus. The series can be described thus: Biodistribution in muscle of immature female rat after 12 hour administration of 3 micro Ci (111 kBq) in the absence of 60 microg estradiol. To be noted: in vivo. It counts as ADME, organism-based, Muscle tissue. The method, boiled down: as §2
In series [28] the test system is Rattus norvegicus. The experiment in a line: Biodistribution in thyroid of immature female rat after 3 hour administration of 3 micro Ci (111 kBq) in the absence of 60 microg estradiol. It counts as ADME, organism-based, Thyroid gland. The following applies: in vivo. An outline of the steps:
as §2

Series [29] concerns Rattus norvegicus. The experiment in a line: Biodistribution in lungs of immature female rat after 1 hr administration of 3 micro Ci (111 kBq) in the absence of 60 microg estradiol. Format: ADME, organism-based, Lung. The following applies: in vivo. An outline of the steps:
as §1

Series [30] concerns Rattus norvegicus. The series can be described thus: Biodistribution in uterus / spleen, muscle, lungs of immature female rat after 1 hr administration of 3 micro Ci (111 kBq) in the presence of (+E2). It counts as ADME, organism-based. To be noted: in vivo. The method, boiled down: as §4

Sequence of Estrogen receptor (Mus musculus) (O08537 whole entry, looked up): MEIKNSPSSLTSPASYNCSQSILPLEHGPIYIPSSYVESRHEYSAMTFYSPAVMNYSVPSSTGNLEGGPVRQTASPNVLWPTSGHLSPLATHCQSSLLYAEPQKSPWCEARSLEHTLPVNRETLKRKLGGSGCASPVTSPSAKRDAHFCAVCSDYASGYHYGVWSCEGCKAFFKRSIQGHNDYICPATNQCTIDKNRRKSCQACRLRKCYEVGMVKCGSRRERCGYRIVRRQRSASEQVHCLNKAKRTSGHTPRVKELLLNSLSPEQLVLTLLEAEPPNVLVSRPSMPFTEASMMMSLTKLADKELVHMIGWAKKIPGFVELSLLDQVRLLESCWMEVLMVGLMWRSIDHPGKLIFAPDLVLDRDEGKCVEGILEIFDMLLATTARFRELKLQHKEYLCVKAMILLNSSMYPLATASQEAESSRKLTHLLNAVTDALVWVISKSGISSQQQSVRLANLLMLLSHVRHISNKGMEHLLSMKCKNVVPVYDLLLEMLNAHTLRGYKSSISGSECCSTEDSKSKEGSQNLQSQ
Sequence of Estrogen receptor (Mus musculus) (P19785 whole entry, looked up): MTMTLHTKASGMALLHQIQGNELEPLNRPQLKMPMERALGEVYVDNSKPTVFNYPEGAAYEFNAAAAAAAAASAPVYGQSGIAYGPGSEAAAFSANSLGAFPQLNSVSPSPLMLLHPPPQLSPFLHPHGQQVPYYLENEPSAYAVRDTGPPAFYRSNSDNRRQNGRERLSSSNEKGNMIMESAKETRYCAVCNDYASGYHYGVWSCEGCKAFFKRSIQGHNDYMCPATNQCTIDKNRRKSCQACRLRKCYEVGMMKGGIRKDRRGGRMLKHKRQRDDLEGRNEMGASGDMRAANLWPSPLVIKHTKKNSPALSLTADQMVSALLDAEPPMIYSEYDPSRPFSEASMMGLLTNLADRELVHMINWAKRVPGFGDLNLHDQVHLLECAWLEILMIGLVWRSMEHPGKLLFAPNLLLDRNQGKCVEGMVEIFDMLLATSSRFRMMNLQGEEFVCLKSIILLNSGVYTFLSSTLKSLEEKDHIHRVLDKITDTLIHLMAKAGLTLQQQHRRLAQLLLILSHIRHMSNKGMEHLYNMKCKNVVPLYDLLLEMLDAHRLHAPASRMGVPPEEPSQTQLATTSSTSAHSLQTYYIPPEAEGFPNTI

`C[C@]12CC[C@@H]3c4cc(F)c(O)cc4CC[C@H]3[C@@H]1CC[C@@]2(O)/C=C\I`: the ID/g in series [1] was found to be 2.19%; in [2], 0.12%; in series [3] it was 1.13%; in [4], 0.61%; in series [5] it was 39%; in series [6] it was 0.3%. Moreover, the ID/g in series [7] is 1.16%; in series [8] it was 0.17%; in [9], 0.19%; in series [11] it was 0.88%; in series [12], 365%; in series [13] it was 0.55%. Also, the ID/g in series [14] worked out at 0.2%; in series [15] it was 4.41%; in series [16], 0.53%; in series [17], 0.57%; in series [18], 0.17%; in series [21], 2.88%. Moreover, the ID/g in series [22] was found to be 0.28%; in series [23] it was 0.24%; in [26], 0.58%; in series [27], 0.05%; in series [28], 75.3%; in series [29], 0.81%. Moreover, in [10], the “Uterus to nontarget tissue (spleen, muscle, lungs) uptake ratio” value is 17.64%. The “uterus/blood %ID/g ratio” value in series [19] was determined as 1.2%. The “uterus to blood ratio” value in [20] came out at 12.09%. Moreover, the “uterus to blood %ID/g ratio (unitless)” value in series [24] is reported as 12.98%. In addition, the RBA in series [25] came out at 53.7. For the same molecule, in series [30], the “uterus-to-nontarget tissue uptake ratio” value worked out at 0.51%.
In [25], `CO[C@H]1C[C@@]2(C)[C@@H](CC[C@@]2(O)/C=C\I)[C@@H]2CCc3cc(O)c(F)cc3[C@H]21` came in with an RBA of 27.9.
`C[C@]12CC[C@@H]3c4cc(F)c(O)cc4CC[C@H]3[C@@H]1CC[C@@]2(O)/C=C/I`: the ID/g in series [1] was 3.45%; in [2], 0.1%; in series [3], 2.39%; in [4] it was 0.53%; in [5], 27%; in [6], 0.25%. The ID/g in [7] amounted to 2.12%; in [8] it was 0.08%; in series [9], 0.41%; in [11], 0.87%; in series [12], 163%; in series [13], 0.57%. The ID/g is recorded as 0.27% in series [14]; 1% in series [15]; 0.47% in [16]; 0.73% in [17]; 0.05% in series [18]; 2.93% in series [21]. Further, the ID/g in [22] is 0.37%; in [23], 0.54%; in [26], 0.49%; in series [27], 0.03%; in series [28] it was 39.1%; in [29] it was 1%. Besides, the “uterus/blood %ID/g ratio” value in [19] was 1.09%. Moreover, in series [20], the “uterus to blood ratio” value is given as 1.15%. Besides, the “uterus to blood %ID/g ratio (unitless)” value in [24] worked out at 1.4%. In addition, the RBA in [25] came to 6.2.

Source of the values: ChEMBL document CHEMBL1126849, “Synthesis of A-ring fluorinated derivatives of (17 alpha,20E/Z)-[125I]iodovinylestradiols: effect on receptor binding and receptor-mediated target tissue uptake” (J Med Chem, 1993).
